Source: PubChem BioAssay
Shown are actives, neighbours in structure and some others; about 1.7% of the full set was active somewhere.
Scp-1 inhibitor – inhibitors of human Scp-1 phosphatase | hit rate 0.88% among 340,000 | inhibition, % at 20 µM | Recombinant Scp1, phosphopeptide, malachite green phosphate absorbance;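 active = inhibition above about 50% at 20 µM, limit read from the data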
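Test system: SCP-1 phosphatase catalytic domain, residues 76-261; measured by: colorimetric phosphate reagent with accelerator and stabiliser, absorbance at 630 nm; timing: enzyme reaction 45 min at room temperature, colour 5 min, stabilisation 30 min; also added: Phosphorylated 17-residue peptide substrate; compound dosing: one concentration, 20 µM, with 1.0% DMSO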
DNMT1 inh – inhibitors of human DNMT1; DNMT1 molecular beacon, Hinp1I cleavage, fluorescence; hit rate 0.83% among 360,000; AID 588458; inhibition (reported as % activation of signal), % at 10 µM; in the data active = inhibition above about 50%
SUMO1 PPI mod – alters human SUMO1 binding to SIM partners | P63165 | SUMO1 binding to a labelled peptide, TR-FRET, 1 h | inhibition, % at 20 µM | hit rate 0.33% among 360,000 | AID 602429; in the data active = inhibition above about 37%
STEP inh – inhibitors of human striatal-enriched phosphatase STEP. P54829. recombinant STEP, OMFP fluorogenic substrate, fluorescence. inhibition, % at 20 µM. hit rate 0.25% among 360,000;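 active = inhibition at 20 µM, scaled per plate between control wells, above about 37%, limit read from the data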
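System: isolated STEP enzyme; schedule: 20 min enzyme reaction at room temperature, protected from light; medium: Bis-Tris buffer pH 6.0, 2.5 mM DTT, 0.005% Tween 20; signal: fluorescence, 480/540 nm; dosing: single compound dose of 20 µM, 1% DMSO final; also added: OMFP substrate, 25 µM final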
LMPTP block – blocks human LMPTP phosphatase; P24666; recombinant LMPTP-A, OMFP fluorogenic substrate, fluorescence intensity; inhibition, % at 20 µM; hit rate 0.22% among 360,000; AID 651560;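 active = compounds that cut the enzyme signal by at least half of the control window in the single-dose screen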
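material = LMPTP-A | quantity = 0.625 nM enzyme | reagent = OMFP substrate, 400 µM final | buffer or medium = Bis-Tris pH 6.0, DTT, detergent | detection = endpoint fluorescence intensity from OMFP dephosphorylation | dosing = single 20 µM dose | read-out basis = % inhibition relative to no-enzyme and uninhibited control wells | control set = no-enzyme and uninhibited controls | timing = 50 min at room temperature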
Scp-1 conf – Scp-1 (human) inhibition, single-dose confirmed; shares compounds with Scp-1 inhibitor; recombinant SCP-1 catalytic domain, phosphate release, malachite green absorbance; inhibition, % at 20 µM; hit rate 61% among 2,500
Scp-1 MG ctr – colorimetric interference in Scp-1 counter-screen; shares compounds with Scp-1 inhibitor; Colorimetric interference counterscreen, malachite green absorbance 630 nm; apparent inhibition (interference), % at 20 µM; 2,500 tested, under 10 active; AID 540313;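 also: compounds added after enzyme reaction finished so only phosphate colour detection is probed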
Scp-1 Tm shift – validation of human Scp-1 inhibitors by thermal shift binding; shares compounds with Scp-1 inhibitor; Recombinant SCP1, Sypro Orange thermal shift Tm; thermal shift relative to vanadate control, % at 40 µM; hit rate 25% among 1,500;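 active = substances whose mean melting-temperature shift, as a percentage of the reference inhibitor's shift, reaches about 5.3%, limit read from the data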
DNMT1 confirm – confirmation of human DNMT1 inhibitors. hit rate 8% among 2,300. inhibition, % at 10 µM. DNMT1 molecular beacon HinP1I cleavage, fluorescence. shares compounds with DNMT1 inh. AID 602385;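 active = average inhibition of at least 30% in the single-concentration confirmation test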
DNMT1 interf – beacon fluorescence artifact counter-screen | shares compounds with DNMT1 inh | DNMT1 molecular beacon spectral interference counterscreen, fluorescence 485/520 | activation (fluorescence interference), % at 10 µM | hit rate 1% among 2,300;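 active = activation of at least 30% at 10 µM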;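 also: DNMT1 catalytic domain with a HinP1I cleavage step and a FAM/dabcyl DNA beacon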
STEP inh conf – STEP (human) phosphatase inhibition, single concentration confirmation | shares compounds with STEP inh | recombinant STEP, OMFP fluorogenic substrate, fluorescence | inhibition, % at 20 µM | hit rate 32% among 520 | AID 623866; call rule not given here
Large screens that a line does not name were inactive (follow-up assays come after a bar, where shown).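 The calls were made as follows, unless noted: active = inhibition of at least 30% at 20 µM; inactive = the rest.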

Clc1ccc(Br)cc1-c1nc(-c2ccncc2)no1	Scp-1 inhibitor 102.5, STEP inh 64.7, LMPTP block 71.6 | Scp-1 conf 34.6 | Scp-1 MG ctr inactive | Scp-1 Tm shift inactive | STEP inh conf inactive
CCc1c(C)[nH]n(-c2ccc(Oc3ccccc3)c(S(=O)(=O)O)c2)c1=O	Scp-1 inhibitor 79.0, DNMT1 inh 66.0, STEP inh 52.9 | Scp-1 conf 79.5 | Scp-1 MG ctr inactive | Scp-1 Tm shift inactive | STEP inh conf 35.7
Cn1c(NNC(=O)CCC2CCCCC2)cc(=O)n(C)c1=O	none | Scp-1 conf inactive | Scp-1 MG ctr inactive
O=C(NNC(=O)c1cc2cc3ccccc3nc2s1)c1cccc(Cl)c1	Scp-1 inhibitor 98.1, DNMT1 inh 78.4, STEP inh 97.4, LMPTP block 62.9 | Scp-1 conf 72.6 | Scp-1 MG ctr inactive | Scp-1 Tm shift inactive | DNMT1 confirm inactive | DNMT1 interf inactive | STEP inh conf inactive
COc1cccc2cc(C(=O)NNC(=O)c3ccc(Br)cc3)c(=O)oc12	Scp-1 inhibitor 98.6, STEP inh 81.8 | Scp-1 conf 55.3 | Scp-1 MG ctr inactive | Scp-1 Tm shift inactive | STEP inh conf inactive
CC12CCC(C(S(=O)(=O)Nc3ccccc3)C1=O)C2(C)C (stereo unspecified)	none
O=C1CCCN1CCCNC(=S)Nc1cccc2ccccc12	STEP inh 54.7 | Scp-1 conf inactive | Scp-1 MG ctr inactive | STEP inh conf inactive
COc1ccc(NC(=O)CCNS(=O)(=O)c2cc(Br)ccc2Br)cc1S(N)(=O)=O	none | Scp-1 conf inactive | Scp-1 MG ctr inactive
O=Cc1cn(-c2ccccc2)nc1-c1cc2cc(O)ccc2oc1=O	Scp-1 inhibitor 63.8, SUMO1 PPI mod 43.7, STEP inh 60.2, LMPTP block 55.2 | Scp-1 conf 53.2 | Scp-1 MG ctr inactive | Scp-1 Tm shift inactive | STEP inh conf 78.6
CCOC(=O)c1cc(S(=O)(=O)NC2CCC(C)CC2)cn1C (stereo unspecified)	none
C=C(Cl)COc1ccc2c(CC)cc(=O)oc2c1	none
O=C(O)CSc1sc(=S)sc1SCC(=O)O	Scp-1 inhibitor 75.7, STEP inh 58.3 | Scp-1 conf inactive | Scp-1 MG ctr inactive | STEP inh conf inactive
O=C(O)c1ccc(/C=N/NC(=O)c2cc(-c3ccc4c5c(cccc35)CC4)n[nH]2)cc1	Scp-1 inhibitor 76.3, STEP inh 52.4 | Scp-1 conf 66.7 | Scp-1 MG ctr inactive | Scp-1 Tm shift inactive | STEP inh conf inactive
Cc1csc2c(=O)sc(NC(=O)c3cccs3)nc12	Scp-1 inhibitor 96.9, STEP inh 95.4, LMPTP block 68.6 | Scp-1 conf 62.6 | Scp-1 MG ctr inactive | Scp-1 Tm shift inactive | STEP inh conf inactive
CC1CCN(Cc2c(O)ccc3c2O/C(=C\c2ccco2)C3=O)CC1	none
O=C(NC1CCCCC1)C(c1ccnc2ccccc12)n1c(=O)c(-c2ccco2)nc2ccccc21 (stereo unspecified)	none (no result: Scp-1 inhibitor, DNMT1 inh, STEP inh)
O=C(NNC(=O)c1cc2cc3ccccc3nc2s1)c1ccc(F)cc1	Scp-1 inhibitor 104.6, STEP inh 97.3 | Scp-1 conf 67.5 | Scp-1 MG ctr inactive | Scp-1 Tm shift inactive | STEP inh conf inactive
Cc1ccc(NC(=O)CN2C(=O)S/C(=C\c3cccn3-c3cccc(C(=O)O)c3)C2=O)cc1C	Scp-1 inhibitor 78.7, STEP inh 41.5 | Scp-1 conf 80.2 | Scp-1 MG ctr inactive | Scp-1 Tm shift 11.3 | STEP inh conf inactive
O=C(NCCc1ccccc1F)C1CCC(=O)N(Cc2ccccc2F)C1 (stereo unspecified)	none
O=C(/C=C/c1cccc([N+](=O)[O-])c1)Nc1ccc(NC(=O)c2cccs2)cc1	Scp-1 inhibitor 74.5, STEP inh 45.3, LMPTP block 56.2 | Scp-1 conf 73.9 | Scp-1 MG ctr inactive | Scp-1 Tm shift 15.5 | STEP inh conf inactive
COc1ccc(-n2nc(C(=O)NCC(=O)Nc3ccccn3)c3ccccc3c2=O)cc1Cl	Scp-1 inhibitor 62.5, STEP inh 48.1 | Scp-1 conf 42.8 | Scp-1 MG ctr inactive | Scp-1 Tm shift inactive | STEP inh conf 32.4
O=C(N/N=C/C=C/c1ccc([N+](=O)[O-])cc1)c1cccs1	Scp-1 inhibitor 101.5, DNMT1 inh 96.9, STEP inh 96.3, LMPTP block 87.1 | Scp-1 conf 91.2 | Scp-1 MG ctr inactive | Scp-1 Tm shift 6.4 | DNMT1 confirm inactive | DNMT1 interf inactive | STEP inh conf inactive
CCCCn1c(N)c(-c2nc3ccccc3o2)c2c([N+](=O)[O-])nn(C)c(=O)c21	Scp-1 inhibitor 93.1, DNMT1 inh 86.8, STEP inh 57.8, LMPTP block 54.6 | Scp-1 conf 68.1 | Scp-1 MG ctr inactive | Scp-1 Tm shift inactive | DNMT1 confirm inactive | DNMT1 interf inactive | STEP inh conf inactive
O=C(O)CN1C(=O)/C(=C\c2ccccc2OCc2ccc(Cl)cc2Cl)SC1=S	none
O=C(CCN1CCCO1)N1CCCC(Nc2cccc(F)c2)C1 (stereo unspecified)	none (no result: Scp-1 inhibitor)
O=[N+]([O-])c1ccc(/C=N/n2c(-c3cccnc3)n[nH]c2=S)cc1	Scp-1 inhibitor 60.0, STEP inh 55.7 | Scp-1 conf 51.9 | Scp-1 MG ctr inactive | Scp-1 Tm shift inactive | STEP inh conf inactive
Cc1c(CCC(=O)O)c(=O)oc2cc3occ(-c4ccc(Cl)cc4)c3cc12	none
COc1ccc(CNC(=O)Cn2cnc3c(=O)n(C)c(=O)n(C)c32)cc1	none | Scp-1 conf inactive | Scp-1 MG ctr inactive
